# Experimental data reported in ChEMBL document CHEMBL1153016, “Dopamine- and tyramine-based derivatives of triazenes: activation by tyrosinase and implications for prodrug design” (Eur J Med Chem, 2009).
# T1: Tyrosinase (Agaricus bisporus) (UniProt O42713)
# T1 sequence (whole entry): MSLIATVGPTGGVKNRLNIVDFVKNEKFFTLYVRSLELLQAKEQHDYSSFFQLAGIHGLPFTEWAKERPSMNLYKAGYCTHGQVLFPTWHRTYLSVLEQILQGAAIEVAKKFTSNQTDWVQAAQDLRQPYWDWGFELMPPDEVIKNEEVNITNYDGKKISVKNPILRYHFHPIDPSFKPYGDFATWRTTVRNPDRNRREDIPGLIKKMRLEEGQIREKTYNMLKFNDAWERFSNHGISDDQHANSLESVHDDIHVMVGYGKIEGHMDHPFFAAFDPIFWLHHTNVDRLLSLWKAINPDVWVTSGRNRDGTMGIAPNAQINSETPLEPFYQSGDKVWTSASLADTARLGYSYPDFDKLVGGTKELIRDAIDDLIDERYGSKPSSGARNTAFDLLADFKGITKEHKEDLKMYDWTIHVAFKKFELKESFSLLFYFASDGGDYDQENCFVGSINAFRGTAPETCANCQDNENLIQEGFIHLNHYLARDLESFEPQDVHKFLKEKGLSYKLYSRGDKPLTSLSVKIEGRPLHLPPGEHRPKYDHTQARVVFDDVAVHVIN
# Legend:
# [1] = system: tyrosinase; assay: Stability assessed as half life at 50 uM by HPLC analysis in presence of mushroom tyrosinase; format: ADME
# Outline: (§1)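 Mushroom tyrosinase at 100U/mL in pH 7.4 phosphate buffer (2.4 mL) with DMSO (0.6 mL), 37 °C. Prodrug added from 10^-2 M stock, final substrate 5 x 10^-5 M, incubated with gentle stirring. Consumption followed by HPLC with UV at 300 nm, giving half-life of activation. Km and Vmax determined; turnover number derived from Vmax.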
# [2] = organism: Homo sapiens; assay: Stability assessed as hydrolytic half life in 80% human plasma at 10 uM by HPLC analysis
# [3] = Chemical stability in phosphate buffer of pH 7.4 at 10 uM by HPLC analysis; format: physicochemical; conditions: pH 7.4, 10 µM
# Outline: (§2)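 Hydrolysis at 37 °C in pH 7.4 PBS containing 20% DMSO, substrate 10^-5 M. Aliquots analysed by reversed-phase HPLC with UV at 300 nm to give half-life.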
# [4] = Apparent partition coefficient in phosphate buffer of pH 7.4 by HPLC analysis; format: physicochemical
# Outline: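 Log Pexp measured at room temperature in 1-octanol/pH 7.4 phosphate buffer, phases mutually pre-saturated. Compound dissolved in octanol and shaken 30 min to equilibrium. Each phase analysed by HPLC, octanol phase first diluted 1:10 in acetonitrile. P taken as the ratio of octanol to buffer peak area.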
# [5] = target: T1, Tyrosinase (Agaricus bisporus); assay: Binding affinity to Mushroom tyrosinase assessed as compound turnover by HPLC analysis; outline: as §1
# [6] = Ratio of chemical stability in phosphate buffer of pH 7.4 to chemical stability in human plasma; format: ADME
# [7] = Chemical stability of the assessed as hydrolytic half life in phosphate buffer of pH 7.4 at 10 uM by HPLC analysis; format: physicochemical; outline: as §2
# [8] = system: Plasma; assay: Stability in 80% human plasma at 10 uM by HPLC analysis; format: ADME, cell-free
# Outline: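 Pooled heparinised human plasma from healthy donors, stored at –70 °C, diluted to 80% (v/v) with pH 7.4 isotonic phosphate buffer. Substrate 10^-5 M, incubated at 37 °C. At intervals, 200 µL aliquots quenched in 400 µL acetonitrile and centrifuged; supernatant analysed by HPLC for substrate and products to give half-life.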
# [9] = substrate: CN(/N=N/c1ccc(C#N)cc1)C(=O)NCCc1ccc(O)cc1; assay: (§3) Activity at mushroom tyrosinase; conditions: Agaricus bisporus; outline: as §1
# [10] = substrate: CCOC(=O)c1ccc(/N=N/N(C)C(=O)NCCc2ccc(O)c(O)c2)cc1; assay: as §3; conditions: Agaricus bisporus; outline: as §1
Molecule,half-life at 50 µM [1] [h],half-life at 10 µM [2] [h],Stability [3] [days],logD [4],Activity [5] [s⁻¹],Ratio [6],half-life at 10 µM [7] [h],Stability [8] [days],also measured
CCOC(=O)c1ccc(/N=N/N(C)C(=O)NCCc2ccc(O)cc2)cc1,0.215,71.5,15,3.96,,,,,
NCCc1ccc(O)c(O)c1,,,,,439,,,,
CCOC(=O)c1ccc(/N=N/N(C)C(=O)NCCc2ccc(O)c(O)c2)cc1,0.102,14.7,,3.78,6,1.5,20.8,,
NCCc1ccc(O)cc1,,,,,25.9,,,,
Cc1ccc(/N=N/N(C)C(=O)NCCc2ccc(O)c(O)c2)cc1,0.14,5.66,2,4.17,,1.5,,,
CC(=O)c1ccc(/N=N/N(C)C(=O)NCCc2ccc(O)c(O)c2)cc1,0.165,9.3,,3.24,,1.5,15.1,,
CN(/N=N/c1ccc(C#N)cc1)C(=O)NCCc1ccc(O)cc1,0.197,,15,2.89,0.6,,,2,
CC(=O)c1ccc(/N=N/N(C)C(=O)NCCc2ccc(O)cc2)cc1,0.217,,15,3.25,,,,2,
Cc1ccc(/N=N/N(C)C(=O)NCCc2ccc(O)cc2)cc1,0.303,,,3.9,,,364,2,
"Tyrosinase (Agaricus bisporus), O42713 (protein) MSLIATVGPTGGVKNRLNIVDFVKNEKFFTLYVRSLELLQAKEQHDYSSFFQLAGIHGLPFTEWAKERPSMNLYKAGYCTHGQVLFPTWHRTYLSVLEQILQGAAIEVAKKFTSNQTDWVQAAQDLRQPYWDWGFELMPPDEVIKNEEVNITNYDGKKISVKNPILRYHFHPIDPSFKPYGDFATWRTTVRNPDRNRREDIPGLIKKMRLEEGQIREKTYNMLKFNDAWERFSNHGISDDQHANSLESVHDDIHVMVGYGKIEGHMDHPFFAAFDPIFWLHHTNVDRLLSLWKAINPDVWVTSGRNRDGTMGIAPNAQINSETPLEPFYQSGDKVWTSASLADTARLGYSYPDFDKLVGGTKELIRDAIDDLIDERYGSKPSSGARNTAFDLLADFKGITKEHKEDLKMYDWTIHVAFKKFELKESFSLLFYFASDGGDYDQENCFVGSINAFRGTAPETCANCQDNENLIQEGFIHLNHYLARDLESFEPQDVHKFLKEKGLSYKLYSRGDKPLTSLSVKIEGRPLHLPPGEHRPKYDHTQARVVFDDVAVHVIN",,,,,,,,,Km [9]: 310 µM; Vmax [9]: 0.03 mM/min; Km [10]: 710 µM; Vmax [10]: 0.31 mM/min
